Assays:
[1] = biological target: T1, Solute carrier organic anion transporter family member 1B1 (Homo sapiens, UniProt Q9Y6L6); experiment: Inhibition of OATP1B1 (unknown origin) expressed in HEK293 cells assessed as reduction of [3H]estradiol-17beta-glucuronide uptake at 10 uM after 3 mins by beta-counting; format: ADME, cell-based; conditions: hek293, 0.05 h
T1 sequence (Q9Y6L6 whole entry): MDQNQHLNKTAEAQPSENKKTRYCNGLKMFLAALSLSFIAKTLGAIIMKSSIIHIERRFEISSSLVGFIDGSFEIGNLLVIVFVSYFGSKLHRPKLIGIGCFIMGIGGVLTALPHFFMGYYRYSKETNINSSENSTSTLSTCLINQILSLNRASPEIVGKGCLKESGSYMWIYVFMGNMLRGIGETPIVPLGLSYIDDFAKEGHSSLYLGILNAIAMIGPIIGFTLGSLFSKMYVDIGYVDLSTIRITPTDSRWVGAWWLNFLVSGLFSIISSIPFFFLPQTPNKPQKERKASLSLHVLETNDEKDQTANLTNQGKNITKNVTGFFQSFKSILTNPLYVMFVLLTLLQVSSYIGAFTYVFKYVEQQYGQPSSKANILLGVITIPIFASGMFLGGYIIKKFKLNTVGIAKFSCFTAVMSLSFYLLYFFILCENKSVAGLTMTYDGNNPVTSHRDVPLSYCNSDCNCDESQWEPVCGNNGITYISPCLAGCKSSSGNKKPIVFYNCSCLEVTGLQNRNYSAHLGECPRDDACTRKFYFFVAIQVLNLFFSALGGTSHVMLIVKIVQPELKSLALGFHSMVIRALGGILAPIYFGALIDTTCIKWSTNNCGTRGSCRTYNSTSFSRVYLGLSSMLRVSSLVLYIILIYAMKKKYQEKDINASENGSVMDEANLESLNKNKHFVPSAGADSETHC
Procedure, shortened: (§1)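 Confluent cells were washed in PBS, then given 1 µM [3H]-E2 17G (OATP1B1, OATP1B3 HEK293) or 1 µM [3H]-E1S (OATP2B1 MDCKII) with 10 µM compound in HBSS pH 7.4 for 3 min at 37°C. Uptake into mock or parental cells was subtracted after protein normalization. Results are % vehicle, mean ± SD of at least three experiments in triplicate.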

[2] = biological target: T2, Solute carrier organic anion transporter family member 2B1 (Homo sapiens, UniProt O94956); experiment: Inhibition of OATP2B1 (unknown origin) expressed in MDCK2 cells assessed as reduction of [3H]estrone-3-sulfate uptake at 10 uM after 3 mins by beta-counting; format: ADME, cell-based; conditions: mdck-ii, 0.05 h; procedure, shortened: as §1
T2 sequence (O94956 whole entry): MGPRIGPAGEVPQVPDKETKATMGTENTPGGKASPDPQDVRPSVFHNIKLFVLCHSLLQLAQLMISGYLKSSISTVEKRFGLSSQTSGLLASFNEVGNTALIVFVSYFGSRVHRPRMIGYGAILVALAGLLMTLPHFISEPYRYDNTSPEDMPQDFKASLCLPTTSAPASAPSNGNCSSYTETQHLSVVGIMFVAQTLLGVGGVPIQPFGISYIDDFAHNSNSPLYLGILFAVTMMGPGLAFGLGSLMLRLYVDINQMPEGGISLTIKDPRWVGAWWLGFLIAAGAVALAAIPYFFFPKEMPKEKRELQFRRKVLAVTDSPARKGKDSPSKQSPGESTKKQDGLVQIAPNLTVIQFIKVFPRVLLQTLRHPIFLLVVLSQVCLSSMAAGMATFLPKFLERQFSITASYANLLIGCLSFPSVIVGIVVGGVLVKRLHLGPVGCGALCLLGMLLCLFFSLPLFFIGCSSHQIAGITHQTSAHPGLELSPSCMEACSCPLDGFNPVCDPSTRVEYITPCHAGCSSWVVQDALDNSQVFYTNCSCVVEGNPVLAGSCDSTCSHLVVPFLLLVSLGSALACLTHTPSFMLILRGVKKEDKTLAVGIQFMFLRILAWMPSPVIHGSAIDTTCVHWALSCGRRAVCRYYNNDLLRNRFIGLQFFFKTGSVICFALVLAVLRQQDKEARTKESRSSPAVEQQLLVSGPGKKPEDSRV

[3] = biological target: T3, Solute carrier organic anion transporter family member 1B3 (Homo sapiens, UniProt Q9NPD5); experiment: Inhibition of OATP1B3 (unknown origin) expressed in HEK293 cells assessed as reduction of [3H]estradiol-17beta-glucuronide uptake at 10 uM after 3 mins by beta-counting; format: ADME, cell-based; conditions: hek293, 0.05 h; procedure, shortened: as §1
T3 sequence (Q9NPD5 whole entry): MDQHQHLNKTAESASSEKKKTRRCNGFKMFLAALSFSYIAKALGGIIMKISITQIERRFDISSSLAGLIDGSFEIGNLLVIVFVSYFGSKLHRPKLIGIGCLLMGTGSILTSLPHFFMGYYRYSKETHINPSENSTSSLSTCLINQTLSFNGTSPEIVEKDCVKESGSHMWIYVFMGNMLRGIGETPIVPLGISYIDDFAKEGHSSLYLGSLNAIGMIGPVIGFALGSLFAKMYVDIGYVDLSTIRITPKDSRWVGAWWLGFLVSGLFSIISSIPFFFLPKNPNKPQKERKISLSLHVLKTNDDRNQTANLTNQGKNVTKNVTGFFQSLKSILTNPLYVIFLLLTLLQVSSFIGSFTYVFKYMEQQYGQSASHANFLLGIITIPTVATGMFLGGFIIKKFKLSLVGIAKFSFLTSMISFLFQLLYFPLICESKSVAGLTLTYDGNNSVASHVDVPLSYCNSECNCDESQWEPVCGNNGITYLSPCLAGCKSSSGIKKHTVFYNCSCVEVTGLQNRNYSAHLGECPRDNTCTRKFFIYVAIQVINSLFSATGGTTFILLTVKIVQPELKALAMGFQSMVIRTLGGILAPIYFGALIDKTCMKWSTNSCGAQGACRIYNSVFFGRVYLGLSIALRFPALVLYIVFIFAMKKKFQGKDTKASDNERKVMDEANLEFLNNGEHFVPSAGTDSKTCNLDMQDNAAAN

[4] = biological target: T1, Solute carrier organic anion transporter family member 1B1; experiment: Inhibition of OATP1B1 (unknown origin) expressed in HEK293 cells assessed as reduction of [3H]estradiol-17beta-glucuronide uptake after 3 mins by beta-counting; format: ADME, cell-based
Procedure, shortened: (§2)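 Transfected HEK293 (G418) or MDCKII (hygromycin B) cells were co-incubated with 0-100 µM compound and [3H]-E2 17G (1 µM, 0.25 µCi/ml; OATP1B1, OATP1B3) or [3H]-E1S (1 µM; OATP2B1) in HBSS pH 7.4, 3 min at 37°C. OATP-negative uptake was subtracted, and results expressed as % vehicle. Two experiments were run in duplicate. IC50 came from non-linear dose-response fits.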

[5] = biological target: T2, Solute carrier organic anion transporter family member 2B1; experiment: Inhibition of OATP2B1 (unknown origin) expressed in MDCK2 cells assessed as reduction of [3H]estrone-3-sulfate uptake after 3 mins by beta-counting; format: ADME, cell-based, MDCK-II; procedure, shortened: as §2
[6] = biological target: T3, Solute carrier organic anion transporter family member 1B3; experiment: Inhibition of OATP1B3 (unknown origin) expressed in HEK293 cells assessed as reduction of [3H]estradiol-17beta-glucuronide uptake after 3 mins by beta-counting; format: ADME, cell-based; procedure, shortened: as §2

SMILES	inhibition (INH) [1]	inhibition (INH) [2]	inhibition (INH) [3]	IC50 [4] [µM]	IC50 [5] [µM]	IC50 [6] [µM]
COc1cc([C@H]2Oc3ccc([C@H]4Oc5cc(O)cc(O)c5C(=O)[C@@H]4O)cc3O[C@@H]2CO)ccc1O [ISOSILYBIN A]	Active	Active				
COc1cc([C@@H]2Oc3ccc([C@H]4Oc5cc(O)cc(O)c5C(=O)[C@@H]4O)cc3O[C@H]2CO)ccc1O [ISOSILYBIN B]	Active	Active	Active			
COc1cc(C2Oc3c(O)cc([C@H]4Oc5cc(O)cc(O)c5C(=O)[C@@H]4O)cc3C2CO)ccc1O (stereo not given in full) [SILICRISTIN]	Not Active	Active		9	3.6	36.4

Reference: ChEMBL document CHEMBL3526004, “Interaction of silymarin flavonolignans with organic anion-transporting polypeptides” (Drug Metab Dispos, 2013)
